ChEMBL document CHEMBL1255259, “Phosphorothioate-modified oligodeoxynucleotides inhibit human cytomegalovirus replication by blocking virus entry” (Antimicrob Agents Chemother, 2008)
Calls of active or inactive are those of the source. No cut-off for these calls is given here.

Experiments:
[1] = Cytotoxicity against HELF assessed as cell viability after 6 days by MTT assay; assay type: cell-based; conditions: human, HELF cells
Method in brief: (§1)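 HELF exposed to rising ODN concentrations (up to 10 μM) for 6 days; viable cells measured by MTT. CC50 taken as concentration that cuts viability to 50%.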

[2] = Cytotoxicity against HELF assessed as cell viability by MTT assay after 6 days at <=10 uM; assay type: cell-based; conditions: human, 144 h; method in brief: as §1
Human betaherpesvirus 5 [3] = experiment: Antimicrobial activity against Human cytomegalovirus isolate 1814 infected in compound pretreated HUVEC assessed as inhibition of viral replication; assay type: functional, organism-based; conditions: Human betaherpesvirus 5, isolate 1814, HUVEC
Method in brief: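 HUVEC (passages 2–6, EGM-2 with 2% FBS) pretreated 1 h with ODN and infected with HCMV VR1814 at MOI 1; ODN maintained after 2 h adsorption. Yield at 6 days p.i. titrated on HELF; IC50 from concentration-dependent plaque reduction.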

Human betaherpesvirus 5 [4] = experiment: Antimicrobial activity against Human cytomegalovirus AD169 infected in compound pretreated HELF assessed as expression of immediate early 1 protein by immunoblotting; assay type: functional, organism-based
Method in brief: (§2)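 HELF pretreated with ODN (1 μM) 1 h before and during infection with HCMV AD169 (MOI 1). Whole-cell extracts taken at set times p.i., run on 8% SDS-PAGE (50 μg protein/lane), immunoblotted with MAbs to IE1/IE2, UL44 (early) or UL99 (late); actin as loading control.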

Human betaherpesvirus 5 [5] = experiment: Antimicrobial activity against Human herpesvirus 5 strain AD169 infected in HELF assessed as pp65 nuclear localization at 0.1 uM after 2 hrs […]; assay type: functional, organism-based
unidentified adenovirus = experiment: Antimicrobial activity against unidentified adenovirus infected in compound pretreated HELF assessed as inhibition of viral replication; assay type: functional, organism-based
Method in brief: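 HELF pretreated 1 h with ODN (0.1 or 1 μM), infected with an adenovirus clinical isolate (MOI 1); ODN kept after 2 h adsorption. Harvest at 4 days p.i., sonication, plaque titration on HELF. Means ± SD, three experiments.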

Human betaherpesvirus 5 [6] = experiment: Antimicrobial activity against Human cytomegalovirus AD169 infected in HELF assessed as inhibition of viral replication at 0.1 uM measured after 6 days post-infection; assay type: functional, organism-based
Human betaherpesvirus 5 [7] = experiment: Antimicrobial activity against Human cytomegalovirus AD169 infected in 0.1 uM compound pretreated HELF assessed as viral DNA accumulation measured after 4 hrs post-infection by RT-PCR; assay type: functional, organism-based
Method in brief: (§3)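 HELF treated with ODN (0.1 μM), then infected with HCMV AD169 (MOI 5). Total genomic DNA collected at 4 and 48 h p.i.; 15 ng analysed by TaqMan real-time PCR for IE1 (50 cycles, 95°C 15 s / 62°C 1 min). Copies normalized to 18S rRNA gene against plasmid standard curve. Means ± SD, three experiments.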

Human betaherpesvirus 5 [8] = experiment: Antimicrobial activity against Human cytomegalovirus AD169 infected in compound pretreated HELF measured as immediate early 2 mRNA level by RT-PCR; assay type: functional, organism-based
Human betaherpesvirus 5 [9] = experiment: Antimicrobial activity against Human cytomegalovirus AD169 infected in compound pretreated HELF assessed as expression of late protein by immunoblotting; assay type: functional, organism-based; method in brief: as §2
Human alphaherpesvirus 1 [10] = experiment: Antimicrobial activity against Human herpesvirus 1 infected in compound pretreated HELF assessed as inhibition of viral replication at 1 uM; assay type: functional, organism-based
Method in brief: (§4)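 HELF pretreated with ODN (0.1 or 1 μM) 1 h before infection with a clinical HSV-1 isolate at MOI 0.1; ODN kept in medium after 2 h adsorption. Harvest at 48 h p.i., sonication, plaque titration on Vero cells. Means ± SD of three independent experiments.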

Human betaherpesvirus 5 [11] = experiment: Antimicrobial activity against Human cytomegalovirus AD169 infected in HELF assessed as inhibition of viral replication at 1 uM measured after 6 days post-infection; assay type: functional, organism-based
Human betaherpesvirus 5 [12] = experiment: Antimicrobial activity against Human cytomegalovirus AD169 infected in compound pretreated HELF assessed as expression of immediate early 2 protein by immunoblotting; assay type: functional, organism-based; method in brief: as §2
Human betaherpesvirus 5 [13] = experiment: Antimicrobial activity against Human cytomegalovirus AD169 infected in compound pretreated HELF measured as immediate early 1 mRNA level by RT-PCR; assay type: functional, organism-based
Human alphaherpesvirus 1 [14] = experiment: Antimicrobial activity against Human herpesvirus 1 infected in compound pretreated HELF assessed as inhibition of viral replication at 0.1 uM; assay type: functional, organism-based; method in brief: as §4
[15] = test system: Vesicular stomatitis Indiana virus; experiment: Antimicrobial activity against Vesicular stomatitis Indiana virus infected in compound pretreated HELF assessed as inhibition of viral replication; assay type: functional, organism-based
Method in brief: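 HELFs exposed to ODN (0.1 or 1 μM) for 1 h, then infected with VSV serotype Indiana at MOI 1 (2 h adsorption, 37°C). ODN kept in the medium until 48 h p.i. Cells and supernatants were pooled, sonicated and titrated by plaque assay on HELFs. Data are means ± standard deviations of three independent experiments, duplicate wells.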

Human betaherpesvirus 5 [16] = experiment: Antimicrobial activity against Human cytomegalovirus AD169 infected in compound pretreated HELF assessed as inhibition of viral replication measured after 6 days post-infection; assay type: functional, organism-based; conditions: Human betaherpesvirus 5, AD169, HELF
Method in brief: (§5)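 HELF pretreated with ODN 1 h before infection with HCMV AD169 (MOI 1); ODN kept in medium after 2 h adsorption at 37°C. At 6 days p.i., cells plus supernatants sonicated and titrated by plaque assay on HELF; plaques counted microscopically, expressed as PFU/ml (log10) or % of control. IC50/IC90 by linear regression; duplicate wells, three independent experiments, means ± SD.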

Human betaherpesvirus 5 [17] = experiment: Antimicrobial activity against Human cytomegalovirus isolate AL1 infected in compound pretreated HELF assessed as inhibition of viral replication; assay type: functional, organism-based; conditions: Human betaherpesvirus 5, isolate AL1, HELF
Method in brief: (§6)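 HELF pretreated 1 h with ODN, infected with clinical HCMV isolate (VR1814 or AL1, HUVEC-propagated) at MOI 1; ODN kept after 2 h adsorption. At 6 days p.i., yield titrated on HELF; IC50 from concentration–plaque reduction plot.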

Human betaherpesvirus 5 [18] = experiment: Antimicrobial activity against Human cytomegalovirus AD169 infected in compound pretreated HELF assessed as expression of early protein by immunoblotting; assay type: functional, organism-based; method in brief: as §2
Human betaherpesvirus 5 [19] = experiment: Antimicrobial activity against 0.1 uM compound pretreated Human cytomegalovirus AD169 infected in HELF assessed as reduction in viral titer 37 degC; assay type: functional, organism-based
Method in brief: (§7)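 HCMV AD169 (10^4 PFU) incubated with ODN at 0.1 μM at 4 or 37°C for various times; samples then diluted to bring ODN below an antivirally active level; residual infectivity titrated by plaque assay on HELF. Means ± SD of three independent experiments.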

Human betaherpesvirus 5 [20] = experiment: Antimicrobial activity against Human cytomegalovirus AD169 infected in 1 uM compound pretreated HELF assessed as inhibition of viral replication measured after 6 days post-infection; assay type: functional, organism-based; method in brief: as §5
[21] = Antimicrobial activity against Murine cytomegalovirus (strain Smith) infected in compound pretreated mouse NIH 3T3 cells assessed as inhibition of viral replication; assay type: functional, cell-based; conditions: Murid betaherpesvirus 1, NIH3T3
Method in brief: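 NIH 3T3 pretreated 1 h with ODN, infected with MCMV Smith (MOI 1); ODN kept after 2 h adsorption at 37°C. Harvest at 6 days p.i., sonication, plaque assay on NIH 3T3; IC50 from plaque reduction. Means ± SD, three experiments.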

Human betaherpesvirus 5 [22] = experiment: Antimicrobial activity against Human cytomegalovirus TB40 expressing EGPF tagged UL32 infected in HELF assessed as inhibition of inhibition of viral adsorption at 0.1 uM after 2 hrs by fluorescence microscopy; assay type: functional, organism-based
Method in brief: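 Prechilled HELF on coverslips exposed to ODN (0.1 μM) or heparin (30 μg/ml) 1 h at 4°C, then infected with HCMV TB40 UL32-EGFP (MOI 20) 2 h at 4°C to permit attachment only. Washed in ice-cold PBS, fixed in 4% formaldehyde, propidium iodide counterstain; green virions imaged by confocal fluorescence microscopy. Done twice.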

Human betaherpesvirus 5 [23] = experiment: Antimicrobial activity against Human cytomegalovirus AD169 infected in 0.1 uM compound pretreated HELF assessed as viral DNA accumulation measured after 48 hrs post-infection by RT-PCR; assay type: functional, organism-based; method in brief: as §3
Human betaherpesvirus 5 [24] = experiment: Antimicrobial activity against Human cytomegalovirus AD169 infected in 0.1 uM compound pretreated HELF assessed as inhibition of viral replication measured after 6 days post-infection; assay type: functional, organism-based; method in brief: as §5
Human betaherpesvirus 5 [25] = experiment: Antimicrobial activity against Human cytomegalovirus isolate 1814 infected in compound pretreated HELF assessed as inhibition of viral replication; assay type: functional, organism-based; conditions: Human betaherpesvirus 5, isolate 1814, HELF; method in brief: as §6
Human betaherpesvirus 5 [26] = experiment: Antimicrobial activity against 0.1 uM compound pretreated Human cytomegalovirus AD169 infected in HELF assessed as reduction in viral titer at 4 degC; assay type: functional, organism-based; method in brief: as §7

Cc1cn([C@H]2C[C@H](OP(O)(O)=S)[C@@H](COP(O)(=S)O[C@H]3C[C@H](n4cc(C)c(=O)[nH]c4=O)O[C@@H]3COP(O)(=S)O[C@H]3[C@@H](O)[C@H](n4cnc5c(=O)[nH]c(N)nc54)O[C@@H]3COP(O)(=S)O[C@H]3[C@@H](O)[C@H](n4ccc(N)nc4=O)O[C@@H]3COP(O)(=S)O[C@H]3C[C@H](n4cc(C)c(=O)[nH]c4=O)O[C@@H]3COP(O)(=S)O[C@H]3[C@@H](O)[C@H](n4cnc5c(=O)[nH]c(N)nc54)O[C@@H]3COP(O)(=S)O[C@H]3C[C@H](n4cc(C)c(=O)[nH]c4=O)O[C@@H]3COP(O)(=S)O[C@H]3C[C@H](n4cc(C)c(=O)[nH]c4=O)O[C@@H]3COP(O)(=S)O[C@H]3C[C@H](n4cc(C)c(=O)[nH]c4=O)O[C@@H]3COP(O)(=S)O[C@H]3C[C@H](n4cc(C)c(=O)[nH]c4=O)O[C@@H]3COP(O)(=S)O[C@H]3[C@@H](O)[C@H](n4cnc5c(=O)[nH]c(N)nc54)O[C@@H]3COP(O)(=S)O[C@H]3[C@@H](O)[C@H](n4ccc(N)nc4=O)O[C@@H]3COP(O)(=S)O[C@H]3C[C@H](n4cc(C)c(=O)[nH]c4=O)O[C@@H]3COP(O)(=S)O[C@H]3[C@@H](O)[C@H](n4cnc5c(=O)[nH]c(N)nc54)O[C@@H]3COP(O)(=S)O[C@H]3C[C@H](n4cc(C)c(=O)[nH]c4=O)O[C@@H]3COP(O)(=S)O[C@H]3C[C@H](n4cc(C)c(=O)[nH]c4=O)O[C@@H]3COP(O)(=S)O[C@H]3C[C@H](n4cc(C)c(=O)[nH]c4=O)O[C@@H]3COP(O)(=S)O[C@H]3C[C@H](n4cc(C)c(=O)[nH]c4=O)O[C@@H]3COP(O)(=S)O[C@H]3[C@@H](O)[C@H](n4cnc5c(=O)[nH]c(N)nc54)O[C@@H]3COP(O)(=S)O[C@H]3[C@@H](O)[C@H](n4ccc(N)nc4=O)O[C@@H]3COP(O)(=S)O[C@H]3C[C@H](n4cc(C)c(=O)[nH]c4=O)O[C@@H]3COP(O)(=S)O[C@H]3[C@@H](O)[C@H](n4cnc5c(=O)[nH]c(N)nc54)O[C@@H]3COP(O)(=S)O[C@H]3[C@@H](O)[C@H](n4ccc(N)nc4=O)O[C@@H]3COP(O)(=S)O[C@H]3C[C@H](n4cc(C)c(=O)[nH]c4=O)O[C@@H]3CO)O2)c(=O)[nH]c1=O (stereo partly drawn)
CC50 at 144 h [1]: > 10 µM | Activity [2]: Non-toxic | IC50 (Human betaherpesvirus 5 [3]): 25 nM | inhibition (Human betaherpesvirus 5 [4]): Active | inhibition (Human betaherpesvirus 5 [5]): Active | inhibition (unidentified adenovirus): inactive | inhibition (Human betaherpesvirus 5 [6]): inactive | inhibition (Human betaherpesvirus 5 [7]): Active | inhibition (Human betaherpesvirus 5 [8]): Active | inhibition (Human betaherpesvirus 5 [9]): Active | inhibition (Human alphaherpesvirus 1 [10]): inactive | inhibition (Human betaherpesvirus 5 [11]): inactive | inhibition (Human betaherpesvirus 5 [12]): Active | inhibition (Human betaherpesvirus 5 [13]): Active | inhibition (Human alphaherpesvirus 1 [14]): inactive | inhibition [15]: inactive | IC50 (Human betaherpesvirus 5 [16]): 20 nM | IC90 (Human betaherpesvirus 5 [16]): 65 nM | IC50 (Human betaherpesvirus 5 [17]): 44 nM | inhibition (Human betaherpesvirus 5 [18]): Active | inhibition (Human betaherpesvirus 5 [19]): inactive | inhibition (Human betaherpesvirus 5 [20]): Active | IC50 [21]: 50 nM | inhibition (Human betaherpesvirus 5 [22]): inactive | inhibition (Human betaherpesvirus 5 [23]): Active | inhibition (Human betaherpesvirus 5 [24]): Active | IC50 (Human betaherpesvirus 5 [25]): 38 nM | inhibition (Human betaherpesvirus 5 [26]): inactive
